# Only a selection was taken, and hits are over-represented in it overall.
# NALP3 yeast inh – inhibitors of NALP3 inflammasome in yeast. Yeast reconstituted NLRP3/ASC/caspase-1, beta-gal luminescence, 24 h. inhibition, % at 10 µM. hit rate 0.39% among 330,000;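 active means inhibition of 50% or more; inactive means inhibition below 50%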;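 further: plate controls were induced DMSO wells for no effect and uninduced yeast grown without galactose for full effect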
# NALP1 inh – blocks the NALP1 inflammasome reconstituted in yeast; hit rate 0.61% among 280,000; inhibition, % at 10 µM; AID 2071; S. cerevisiae NALP1/ASC/caspase-1 growth, X-gal OD620, 72 h; in the data active means inhibition mostly above about 24%, no sharp cut-off; inactive means mostly below about 32%
# L major viab – reduces viability of Leishmania major promastigotes; hit rate 9% among 200,000; inhibition, % at 10 µM; resazurin fluorescence viability; in the data active means inhibition above about 50%;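 further: promastigotes grown with compound for 44 hours at 28 °C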
# PolyA inh – yeast polyadenylation inhibition | S. cerevisiae SKY197-pL101 polyadenylation reporter, beta-gal luminescence; efflux-impaired pdr1/pdr3 knockout yeast; score 100 = 6 SD above DMSO | activity score, % at 12 µM | hit rate 0.02% among 300,000;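 active means lowest replicate activity score at least 50, where 100 means six control SD above control mean; inconclusive means lowest score under 50 but half or more replicates reach 50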;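 further: yeast exposed to compound for 9 h at 30 °C; higher score means more reporter readthrough which indicates perturbed polyadenylation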
# T cruzi inh – blocks replication of Trypanosoma cruzi; T. cruzi beta-gal in NIH3T3, luminescence, 90 h; AID 1885; hit rate 1.4% among 300,000; inhibition, % (test concentration not listed);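 active means mean inhibition across valid replicates above about 55%, limit read from the data; inconclusive means mean below that limit but half or more replicates reach it; inactive means mean below it, under half of replicates reach it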;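 further: signal also drops with host cell toxicity which is not excluded here; 0% = plate median of DMSO wells and 100% = zero luminescence signal; higher percent means less beta-gal luminescence so fewer parasites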
#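 Read-out: Parasite load inhibition, % | Test system: Mouse NIH/3T3 fibroblasts infected with β-gal-expressing T. cruzi Tulahuen C4 | Amount: 5,000 cells/well | Medium: DMEM, 2% fetal bovine serum | Signal: GalScreen β-gal luminescence, detergent lysis, 60 min | Timing: 3 h attach, ≥90 h co-culture | Also added: Tulahuen C4 trypomastigotes, 5000/well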
# Calb FLC – C. albicans growth modulation with fluconazole | C. albicans CaCi-2 + fluconazole, Alamar Blue growth, 48 h | growth inhibition, % (no concentration beside the values) | hit rate 0.57% among 300,000;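 active means growth inhibition above about 58% in most replicates, limit read from the data, passing the limit was not always enough; inconclusive means exactly half the replicates above a set limit; inactive means most replicates below a set limit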;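 further: all wells also contain fluconazole at 8 µg/ml as a sub-toxic cotreatment; 0% = median of DMSO wells and 100% = median of geldanamycin control wells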
# Numbers without * were called inactive; ? = inconclusive; . = not tested or not shown.
SMILES,NALP3 yeast inh,NALP1 inh,L major viab,PolyA inh,T cruzi inh,Calb FLC
Cc1ccc(C(=O)CC(=O)c2cccc(F)c2)c(O)c1,8.5,14.1,97.3*,5.4,7.2,-6.4
NC(=O)CC(NC(=O)c1cccc(Br)c1)c1ccc(N2CCC(Br)CC2)c([N+](=O)[O-])c1 (configuration not stated),11.3,16.5,.,5.2,-27.5,-2.4
CCC(C)NCCOCCOc1ccc(Br)cc1 (configuration not stated),8.1,2.1,89.3*,17.9,65.6*,-2.9
CC(C)CC(NC(=O)c1ccc(Cl)cc1)C(=O)O (configuration not stated),-9.4,7.2,84.0*,12.1,-19.5,-3.4
Cc1ccc([N+](=O)[O-])c(OCCN2CCCCCC2)c1,28.4,34.5,97.4*,-18.7,-1.3,-29.7
CCN1C(=O)/C(=C\c2ccncc2)SC1=S,-7.0,.,.,-7.3,2.9,6.1
O=c1cnc2ccccc2n1Cc1ccccc1C(F)(F)F,1.0,28.8,.,15.3,0.3,1.0
O=C(NC(Cc1ccccc1)C(=O)O)c1ccc(S(=O)(=O)N2CCCC2)cc1 (configuration not stated),-7.2,.,72.2*,-6.6,-5.3,-3.7
Cc1noc(C)c1NC(=O)Nc1ccc2c(c1)C(=O)N([C@H](C)CO)C[C@H](C)[C@@H](CN(C)C(=O)Nc1ccc3c(c1)OCO3)O2,-8.5,.,.,.,.,.
COC(=O)N=Nc1c(O)[nH]c2ccc(Br)cc12,6.9,3.1,.,11.1,8.1,1.0
N#Cc1ccc(OCC(=O)N/N=C2/CC(c3ccccc3)Oc3ccccc32)cc1 (configuration not stated),6.3,11.6,52.6*,-5.3,-6.0,-4.2
COc1ccccc1/C=C(/C(=O)OCC(=O)Nc1ccccc1C)c1ccccc1,11.3,39.6,-3.5,-18.7,-14.5,-27.6
Clc1cccc(Nc2nc(-c3cccnc3)cs2)c1,17.0,17.2,54.5*,14.1,59.3*,27.8
O=C(c1ccc(Cl)cc1)C(CN1CCCC1)c1ccccc1 (configuration not stated),23.6,42.9*,.,-72.0,35.7,2.2
O=C(Nc1ccccc1)c1ccc(N2CCN(c3ccccn3)CC2)c(S(=O)(=O)N2CCOCC2)c1,-7.1,7.5,34.8,9.8,20.4,-5.5
O=S(=O)(NCc1cc(-c2ccccc2Cl)no1)c1ccccc1,10.1,10.5,79.1*,3.5,1.8,?
Cc1ccc(O)c(C(=O)CC(=O)c2ccc(C(C)(C)C)cc2)c1,20.2,-5.0,.,?,-5.6,-2.2
COC(=O)[C@@]1(Cc2ccc(F)cc2)[C@H]2c3cc(C(=O)N4CCCC4)n(Cc4ccc(C(F)(F)F)nc4)c3C[C@H]2CN1C(=O)c1ccccc1,22.1,30.3,87.3*,-0.7,34.1,14.7
O=C(c1ccc([N+](=O)[O-])s1)N1CCN(c2ccccn2)CC1,4.4,-5.8,.,6.1,33.8,0.2
COc1ccc(N2CCN(C(c3cccc(OC)c3OC)c3nnnn3C3CCCC3)CC2)cc1 (configuration not stated),5.8,32.3,71.5*,-5.4,34.2,2.9
COc1ccc2nc(N=Nc3ccc(O)c4ccccc34)sc2c1,9.8,9.4,97.9*,8.7,49.0,-5.4
CC(C)OC(=O)CC(=O)CSc1nc2c(c(-c3cccs3)c1C#N)CCC2,7.5,.,-2.3,10.8,7.8,-4.4
O=C(NC(=S)NC1C2CC3CC(C2)CC1C3)C12CC3CC(CC(C3)C1)C2 (configuration not stated),-0.3,9.7,51.2*,-11.8,30.0,12.5
CCOC(=O)/C(=N\Nc1ncnc2ccccc12)c1ccc(C)cc1,23.6,-4.0,.,-12.3,-10.1,0.6
CC(C(=O)Nc1ccccn1)(c1ccccc1)c1ccccc1,-9.6,9.2,.,-14.2,17.5,20.1
CCCn1c(C2CC(=O)N(c3ccc(C)cc3)C2)nc2ccccc21 (configuration not stated),25.3,5.9,3.3,-14.5,7.4,-5.8
CN(C)CCOc1nc(-c2ccccc2)nc2c1oc1ccccc12,2.5,-20.8,99.8*,3.2,35.6,31.4
Cc1ccc(C(=O)N2CC(C)CC(C)C2)cc1S(=O)(=O)N1CCCCC1 (configuration not stated),7.9,.,.,.,.,.
